≈ marks a conversion by molar mass, not a printed value.
Tests used:
[1] = target: T1, Gonadotropin-releasing hormone receptor (Homo sapiens, UniProt P30968); assay: Displacement of [125I]-(D-Trp6)LHRH from human recombinant GnRH receptor
T1 sequence (P30968 whole entry): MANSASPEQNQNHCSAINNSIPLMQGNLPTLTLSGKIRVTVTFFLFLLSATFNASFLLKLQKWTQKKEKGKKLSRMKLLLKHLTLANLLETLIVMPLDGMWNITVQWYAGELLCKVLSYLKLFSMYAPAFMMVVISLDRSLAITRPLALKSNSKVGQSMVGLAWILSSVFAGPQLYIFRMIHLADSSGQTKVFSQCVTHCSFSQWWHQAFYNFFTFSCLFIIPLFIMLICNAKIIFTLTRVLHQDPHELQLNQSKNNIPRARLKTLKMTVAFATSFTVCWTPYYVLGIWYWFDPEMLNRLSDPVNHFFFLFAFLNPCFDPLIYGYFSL
In short: (§1)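 Membranes from recombinant cells expressing human or rat GnRH receptor, made in 25 mM Tris-Cl pH 7.4 with 0.1% sodium azide and 0.1% BSA. 50 μg protein incubated with about 50,000 cpm 125I-(D-Trp6)-LHRH for 2 h at 4 °C, with increasing unlabeled competitor. Filtered on BSA-presoaked glass-fiber filters, washed twice, counted by gamma counter. Percent inhibition and IC50 derived.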

[2] = target: T2, Gonadotropin-releasing hormone receptor (Rattus norvegicus, UniProt P30969); assay: Displacement of [125I]-(D-Trp6)LHRH from rat recombinant GnRH receptor; in short: as §1
T2 sequence (P30969 whole entry): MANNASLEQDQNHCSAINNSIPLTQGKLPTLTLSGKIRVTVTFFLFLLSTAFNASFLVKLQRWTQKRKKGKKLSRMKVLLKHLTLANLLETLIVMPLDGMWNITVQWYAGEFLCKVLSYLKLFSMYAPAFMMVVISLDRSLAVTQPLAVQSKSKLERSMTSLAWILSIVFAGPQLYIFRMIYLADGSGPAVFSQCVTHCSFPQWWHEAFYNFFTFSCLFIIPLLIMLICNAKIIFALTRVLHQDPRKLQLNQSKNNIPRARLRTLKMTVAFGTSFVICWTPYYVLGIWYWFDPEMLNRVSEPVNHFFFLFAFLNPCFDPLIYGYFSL

[3] = target: T1, Gonadotropin-releasing hormone receptor; assay: Antagonist activity at human recombinant GnRH receptor assessed as reduction in (D-Trp6)LHRH-induced myo-(1,2)-[3H]inositol production; format: functional
In short: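 Recombinant cells expressing human GnRH receptor, pre-labeled with myo-(1,2)-3H-inositol, incubated 1 h in medium with lithium chloride and D-Trp6-LHRH, with or without antagonist. Cells then lysed and labeled inositol phosphates separated from inositol by […] and counted. Run in triplicate, repeated in three independent experiments; IC50 derived.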

[4] = target: T2, Gonadotropin-releasing hormone receptor; assay: Antagonist activity at […] GnRH receptor in CO2 asphyxiated rat primary pituitary cells assessed as reduction in (D-Trp6)LHRH-induced LH release; format: functional, cell-based, Pituitary gland cell
In short: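 Anterior pituitaries from adult rats were minced, dissociated and plated at 30,000 cells/well in DMEM with 25 mM Hepes and 10% FBS, then cultured 72 h at 37 °C, 5% CO2. After washing, cells were treated 3 h in 0.1% BSA medium with an antagonist dose response plus an ED50 concentration of D-Trp6-LHRH. LH in medium measured by RIA; cell toxicity checked by CellTiter-Glo.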

[5] = target: T3, Gonadotropin-releasing hormone receptor (Homo sapiens) (UniProt P30968); assay: Displacement of [125I]-(D-Trp6)LHRH from human recombinant GnRH receptor at 10 uM; in short: as §1
T3 sequence (whole entry): T1 sequence (P30968 whole entry)

[6] = target: T4, 5-hydroxytryptamine receptor 1A (Homo sapiens, UniProt P08908); assay: Binding affinity to human 5HT1A receptor; details: read-out: Ki
T4 sequence (P08908 whole entry): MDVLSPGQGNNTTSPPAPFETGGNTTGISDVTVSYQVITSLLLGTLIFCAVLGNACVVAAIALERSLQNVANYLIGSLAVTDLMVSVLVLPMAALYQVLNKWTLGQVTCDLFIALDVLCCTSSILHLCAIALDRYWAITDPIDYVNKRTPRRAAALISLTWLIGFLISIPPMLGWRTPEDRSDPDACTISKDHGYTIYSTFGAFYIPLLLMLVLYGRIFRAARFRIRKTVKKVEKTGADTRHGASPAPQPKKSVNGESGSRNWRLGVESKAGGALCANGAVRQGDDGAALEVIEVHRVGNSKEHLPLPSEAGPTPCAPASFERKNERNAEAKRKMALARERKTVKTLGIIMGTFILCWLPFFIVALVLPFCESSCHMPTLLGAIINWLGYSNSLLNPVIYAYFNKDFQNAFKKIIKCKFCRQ

[7] = target: 5-hydroxytryptamine receptor 1B (Homo sapiens, UniProt P28222); assay: Binding affinity to human 5HT1B receptor
[8] = target: 5-hydroxytryptamine receptor 1D (Homo sapiens, UniProt P28221); assay: Binding affinity to human 5HT1D receptor
[9] = Solubility of compound at pH 7.4; format: physicochemical; details: buffer
[10] = Membrane permeability by PAMPA assay; format: ADME; details: read-out: permeability
[11] = Metabolic stability in rat liver microsomes assessed as half life; format: ADME, Microsome
[12] = Half life in rat plasma at 10 mg/kg, po; format: ADME, organism-based; set-up: dose 10 mg/kg, route oral
[13] = Tmax in rat at 10 mg/kg, po; format: ADME, organism-based; set-up: dose 10 mg/kg, route oral; details: in vivo
[14] = Cmax in rat at 10 mg/kg, po; format: ADME, organism-based; set-up: dose 10 mg/kg, route oral; details: in vivo
[15] = AUC (0 to infinity) in rat at 10 mg/kg, po; format: ADME, organism-based; set-up: dose 10 mg/kg, route oral, time infinity; details: plasma
[16] = Bioavailability in rat at 10 mg/kg, po; format: ADME, organism-based; details: in vivo
[17] = Half life in rat plasma at 1.0 mg/kg, iv; format: ADME, organism-based; set-up: dose 1 mg/kg, route intravenous
[18] = AUC (0 to infinity) in rat at 1.0 mg/kg, iv; format: ADME, organism-based; set-up: time infinity, dose 1 mg/kg, route intravenous; details: plasma
[19] = Plasma clearance in rat at 1.0 mg/kg, iv; format: ADME, organism-based; set-up: dose 1 mg/kg, route intravenous
[20] = Volume of distribution at steady state in rat at 1.0 mg/kg, iv; format: ADME, organism-based; set-up: dose 1 mg/kg, route intravenous; details: in vivo, read-out: Vdss

5-hydroxytryptamine receptor 1D, sequence (P28221 whole entry): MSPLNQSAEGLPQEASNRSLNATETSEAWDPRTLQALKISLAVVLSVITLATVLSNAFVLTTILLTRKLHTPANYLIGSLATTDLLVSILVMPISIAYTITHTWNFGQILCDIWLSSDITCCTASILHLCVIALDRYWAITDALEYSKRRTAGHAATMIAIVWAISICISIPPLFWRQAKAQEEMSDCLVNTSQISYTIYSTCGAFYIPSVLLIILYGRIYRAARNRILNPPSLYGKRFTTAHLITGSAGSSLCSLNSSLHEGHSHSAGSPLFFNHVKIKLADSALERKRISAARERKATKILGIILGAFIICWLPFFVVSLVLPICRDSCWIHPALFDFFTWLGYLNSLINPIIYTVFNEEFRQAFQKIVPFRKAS
5-hydroxytryptamine receptor 1B, sequence (P28222 whole entry): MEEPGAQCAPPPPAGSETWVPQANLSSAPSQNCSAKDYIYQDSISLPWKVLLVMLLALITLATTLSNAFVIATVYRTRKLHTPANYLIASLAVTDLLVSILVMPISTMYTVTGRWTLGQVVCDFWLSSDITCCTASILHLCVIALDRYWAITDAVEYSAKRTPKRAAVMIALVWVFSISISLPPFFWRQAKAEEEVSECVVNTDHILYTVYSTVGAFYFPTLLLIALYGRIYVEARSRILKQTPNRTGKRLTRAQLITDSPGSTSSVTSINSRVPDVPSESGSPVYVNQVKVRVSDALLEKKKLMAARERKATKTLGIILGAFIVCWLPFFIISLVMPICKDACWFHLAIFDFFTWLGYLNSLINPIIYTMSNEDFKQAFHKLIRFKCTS

Compound | IC50 [1] [nM] | IC50 [2] [nM] | IC50 [3] [nM] | Activity [5] [%] | also measured
CC(C)(C)c1ccc(-c2nc3c(N4CCN(Cc5cccc6[nH]c(=O)[nH]c56)CC4)cccc3[nH]2)cc1 | 8.7 | 680 | 63 | – | IC50 [4]: 1500 nM
O=c1[nH]c2cccc(N3CCN(CCOc4cccc5[nH]c(=S)[nH]c45)CC3)c2[nH]1 | – | – | – | 6 | –
FC(F)(F)C(F)(F)c1nc2c(N3CCN(CCOc4cccc5[nH]c(=S)[nH]c45)CC3)cccc2[nH]1 | 6300 | > 100000 | – | – | –
FC(F)(F)c1nc2c(N3CCN(CCOc4cccc5nc(C(F)(F)F)[nH]c45)CC3)cccc2[nH]1 | 1500 | 15000 | 9200 | – | Ki [6]: 19 nM; IC50 [4]: 83000 nM; Ki [7]: 60 nM; Ki [8]: 0.55 nM
CC(C)(C)c1ccc(-c2nc3c(N4CCN(Cc5cccc6[nH]c(=O)c(=O)[nH]c56)CC4)cccc3[nH]2)cc1 | 5.7 | 72 | 24 | – | IC50 [4]: 480 nM
CC(C)(C)c1ccc(-c2nc3c(N4CCN(Cc5ccccc5)CC4)cccc3[nH]2)cc1 | – | – | – | 6 | –
CC(C)(C)c1ccc(-c2nc3c(N4CCN(CCOc5cccc6nc(C(F)(F)F)[nH]c56)CC4)cccc3[nH]2)cc1 | 50 | 710 | 1200 | – | –
FC(F)(F)c1nc2c(N3CCN(Cc4cccc5nc(C(F)(F)F)[nH]c45)CC3)cccc2[nH]1 | 9500 | 64000 | 21000 | – | –
S=c1[nH]c2cccc(OCCN3CCN(c4cccc5[nH]cnc45)CC3)c2[nH]1 | – | – | – | 5 | –
CC(C)(C)c1ccc(-c2nc3c(N4CCN(Cc5c[nH]c(=O)[nH]c5=O)CC4)cccc3[nH]2)cc1 | 5.5 | 32 | 9.4 | – | IC50 [4]: 41 nM; solubility [9]: 25 µg/mL (≈ 54.5 µM); Papp [10]: 0.6 ×10⁻⁶ cm/s; half-life [11]: 0.5 h; half-life [12]: 5.8 h; Tmax [13]: 1.8 h; Cmax [14]: 19 ng/mL; AUC(0-inf) [15]: 200 ng·h/mL; bioavailability [16]: 5%; half-life [17]: 3.5 h; AUC(0-inf) [18]: 355 ng·h/mL; clearance [19]: 47 mL/min/kg; Vd [20]: 3.1 L/kg
FC(F)(F)c1nc2c(N3CCN(CCOc4ccc5[nH]c(=S)[nH]c5c4)CC3)cccc2[nH]1 | 4500 | – | – | – | –
O=c1[nH]c2cccc(N3CCN(CCOc4cccc5[nH]c(=S)[nH]c45)CC3)c2[nH]c1=O | – | – | – | 9 | –
Cn1c(C(F)(F)F)nc2c(N3CCN(CCOc4cccc5[nH]c(=S)[nH]c45)CC3)cccc21 | – | – | – | 8 | –
Cc1cccc(-c2nc3c(N4CCN(CCOc5cccc6[nH]c(=S)[nH]c56)CC4)cccc3[nH]2)c1 | – | – | – | 47 | –
Cn1c(C(F)(F)F)nc2c(N3CCN(CCOc4cccc5[nH]c(C(F)(F)F)nc45)CC3)cccc21 | – | – | – | 5 | –
CC(C)(C)c1ccc(-c2nc3c(N4CCN(Cc5ccc6ccccc6c5)CC4)cccc3[nH]2)cc1 | – | – | – | 7 | –
Cc1ccc(-c2nc3c(N4CCN(CCOc5cccc6[nH]c(=S)[nH]c56)CC4)cccc3[nH]2)c(C)c1 | 1200 | – | – | – | –
Cc1nc2c(N3CCN(CCOc4cccc5[nH]c(=S)[nH]c45)CC3)cccc2[nH]1 | – | – | – | 10 | –

Source: ChEMBL document CHEMBL1157420, “2-phenyl-4-piperazinylbenzimidazoles: orally active inhibitors of the gonadotropin releasing hormone (GnRH) receptor” (Bioorg Med Chem, 2008)
